Test results as given in ChEMBL document CHEMBL1142636 (2000).
In brackets after ≈: the same amount, converted by molar mass.

Experiments:
[1] = system: COLO 205; assay: Growth inhibition of human COLO205 cells; type: functional; settings: for EC50: read-out: ED50 (the source's name)
[2] = system: KB; assay: Growth inhibition of human KB cells; type: functional; settings: read-out: ED50 (the source's name)
Method in brief: (§1)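 In-house cytotoxicity assay following an NCI protocol, run on a panel of human tumour lines: KB nasopharyngeal epidermoid carcinoma and HCT-8 ileocecal adenocarcinoma. Potency is reported as ED50 in µg/mL.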

[3] = system: HCT-8; assay: Growth inhibition of human HCT8 cells; type: functional; settings: read-out: ED50 (the source's name); method in brief: as §1
[4] = system: SK-MEL-5; assay: Growth inhibition of human SK-MEL-5 cells; type: functional; settings: for EC50: read-out: ED50 (the source's name)
Method in brief: (§2)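 Tested at the NCI in its human disease-oriented in vitro screen of 60 tumour cell lines, following the Monks et al. methods. Activity is expressed as GI50, given as log molar values.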

[5] = system: NCI-H522; assay: Growth inhibition of human NCI-H522 cells; type: functional
[6] = system: HOP-18; assay: Growth inhibition of human HOP18 cells; type: functional
[7] = system: MOLT-4; assay: Growth inhibition of human MOLT4 cells; type: functional
[8] = Growth inhibition of human HL60(TB) cells; type: functional, HL-60(TB); settings: HL-60
[9] = system: SK-MEL-2; assay: Growth inhibition of human SK-MEL-2 cells; type: functional; method in brief: as §2
[10] = system: HCC 2998; assay: Growth inhibition of human HCC2998 cells; type: functional
[11] = system: NCI-H226; assay: Growth inhibition of human NCI-H226 cells; type: functional
[12] = Growth inhibition of human […] cells; type: functional
[13] = Growth inhibition of human RPMI8266 cells; type: functional
[14] = system: SN12C; assay: Growth inhibition of human SN12C cells; type: functional; method in brief: as §2
[15] = Growth inhibition of human DMS144 cells; type: functional
[16] = Growth inhibition of human OVACR8 cells; type: functional
[17] = system: CCRF-CEM; assay: Growth inhibition of human CCRF-CEM cells; type: functional
[18] = system: U-251; assay: Growth inhibition of human U251 cells; type: functional; method in brief: as §2
[19] = system: DLD-1; assay: Growth inhibition of human DLD1 cells; type: functional
[20] = system: SNB-75; assay: Growth inhibition of human SNB75 cells; type: functional; method in brief: as §2
[21] = system: A549; assay: Growth inhibition of human A549 cells; type: functional
[22] = system: TK-10; assay: Growth inhibition of human TK10 cells; type: functional; method in brief: as §2
[23] = system: HT-29; assay: Growth inhibition of human HT29 cells; type: functional
[24] = system: SF-268; assay: Growth inhibition of human SF268 cells; type: functional; method in brief: as §2
[25] = system: HCT-116; assay: Growth inhibition of human HCT116 cells; type: functional
[26] = Growth inhibition of human LXFL529 cells; type: functional; settings: LXFL 529
[27] = system: NCI-H322M; assay: Growth inhibition of human NCI-H322M cells; type: functional
[28] = system: SR; assay: Growth inhibition of human SR cells; type: functional; method in brief: as §2
[29] = system: HOP-62; assay: Growth inhibition of human HOP62 cells; type: functional
[30] = system: DMS-273; assay: Growth inhibition of human DMS273 cells; type: functional
[31] = system: UACC-62; assay: Growth inhibition of human UACC62 cells; type: functional; method in brief: as §2
[32] = system: LOX IMVI; assay: Growth inhibition of human LOX IMVI cells; type: functional
[33] = system: HCT-15; assay: Growth inhibition of human HCT15 cells; type: functional
[34] = Growth inhibition of human OVACR5 cells; type: functional
[35] = system: M19-MEL; assay: Growth inhibition of human M19-MEL cells; type: functional
[36] = Growth inhibition of human OVACR4 cells; type: functional
[37] = system: NCI-H460; assay: Growth inhibition of human NCI-H460 cells; type: functional
[38] = system: Malme-3M; assay: Growth inhibition of human MALME-3M cells; type: functional
[39] = system: SNB-19; assay: Growth inhibition of human SNB19 cells; type: functional; method in brief: as §2
[40] = system: RXF 393; assay: Growth inhibition of human […] cells; type: functional
[41] = system: M14; assay: Growth inhibition of human M14 cells; type: functional
[42] = system: KM12; assay: Growth inhibition of human KM12 cells; type: functional
[43] = system: HOP-92; assay: Growth inhibition of human HOP92 cells; type: functional
[44] = system: SF-539; assay: Growth inhibition of human SF539 cells; type: functional; method in brief: as §2
[45] = system: K562; assay: Growth inhibition of human K562 cells; type: functional
[46] = system: ACHN; assay: Growth inhibition of human ACHN cells; type: functional
[47] = system: SW-620; assay: Growth inhibition of human SW620 cells; type: functional; method in brief: as §2
[48] = system: KM-20L2; assay: Growth inhibition of human KM20L2 cells; type: functional
[49] = system: 786-0; assay: Growth inhibition of human 786-0 cells; type: functional
[50] = system: UO-31; assay: Growth inhibition of human UO31 cells; type: functional; method in brief: as §2
[51] = system: SK-MEL-28; assay: Growth inhibition of human SK-MEL-28 cells; type: functional; method in brief: as §2
[52] = system: SK-OV-3; assay: Growth inhibition of human SK-OV-3 cells; type: functional; method in brief: as §2
[53] = system: IGROV-1; assay: Growth inhibition of human IGROV1 cells; type: functional

`CC1=CC(=O)c2[nH]c3ccc(F)cc3c2C1=O` showed an EC50 [1] of 9.19 µg/mL (≈ 40.1 µM), an EC50 [2] of 5.25 µg/mL (≈ 22.9 µM) and an EC50 [3] of 5.88 µg/mL (≈ 25.7 µM). For the same molecule, the EC50 [4] was 2.51 µg/mL (≈ 11 µM).

`CC1=CC(=O)c2c([nH]c3ccc(F)cc23)C1=O` gave an EC50 [1] of 4.5 µg/mL (≈ 19.6 µM), an EC50 [2] of 2.03 µg/mL (≈ 8.86 µM) and an EC50 [3] of 4.76 µg/mL (≈ 20.8 µM). It also gave an EC50 [4] of 5.5 µg/mL (≈ 24 µM).

With `CC(C)=CCCC1(C)C=Cc2c(c(C)cc3c2[nH]c2cc(O)ccc23)O1` (stereo unspecified) the GI50 [5] was 6.76 µM, the GI50 [6] was 7.41 µM and the GI50 [7] was 0.00324 µM. The TGI ([7]; read-out: pTGI) was > 25.1 µM.

In the case of `COc1cccc2c3c([nH]c12)C(=O)C=C(C)C3=O`, the EC50 [1] is reported as 4.22 µg/mL (≈ 17.5 µM), the EC50 [2] is reported as 4.95 µg/mL (≈ 20.5 µM) and the EC50 [3] is reported as 5.3 µg/mL (≈ 22 µM). It also gave an EC50 [4] of 3.55 µg/mL (≈ 14.7 µM).

`CC1=CC(=O)c2c([nH]c3ccc(C)cc23)C1=O` showed an EC50 [1] of 3.2 µg/mL (≈ 14.2 µM), an EC50 [2] of 4.6 µg/mL (≈ 20.4 µM) and an EC50 [3] of 5.47 µg/mL (≈ 24.3 µM). For the same molecule, the EC50 [4] was 5.29 µg/mL (≈ 23.5 µM).

With `CC1=CC(=O)c2c([nH]c3ccc(Cl)cc23)C1=O` the EC50 [1] was 4.42 µg/mL (≈ 18 µM), the EC50 [2] was 3.52 µg/mL (≈ 14.3 µM) and the EC50 [3] was 5.5 µg/mL (≈ 22.4 µM). The EC50 [4] was 5.5 µg/mL (≈ 22.4 µM).

`CC(C)=CCCC1(C)C=Cc2c(ccc3c2[nH]c2cc(O)c(C)cc23)O1` (stereo unspecified) showed a GI50 [8] of 9.55 µM, a GI50 [5] of 3.89 µM and a GI50 [9] of 6.46 µM. The GI50 [10] was 4.68 µM, the GI50 [11] was 7.08 µM and the GI50 [12] was 4.79 µM. It also gave a GI50 [13] of 6.61 µM, a GI50 [14] of 4.68 µM and a GI50 [15] of 7.08 µM. It also gave a GI50 [16] of 3.8 µM, a GI50 [17] of 5.01 µM and a GI50 [18] of 4.57 µM. For the same molecule, the GI50 [19] was 8.91 µM, the GI50 [20] was 12.9 µM and the GI50 [21] was 6.61 µM. For the same molecule, the GI50 [22] was 16.6 µM, the GI50 [23] was 4.9 µM and the GI50 [24] was 5.01 µM. For the same molecule, the GI50 [25] was 8.71 µM, the GI50 [26] was 5.13 µM and the GI50 [27] was 6.61 µM. It also gave a GI50 [28] of 5.5 µM, a GI50 [29] of 4.79 µM and a GI50 [30] of 5.01 µM. For the same molecule, the GI50 [31] was 9.33 µM, the GI50 [7] was 4.17 µM and the GI50 [32] was 4.57 µM. The GI50 [33] was 5.01 µM, the GI50 [34] was 19.5 µM and the GI50 [35] was 6.92 µM. For the same molecule, the GI50 [36] was 7.94 µM, the GI50 [37] was 4.68 µM and the GI50 [4] was 4.9 µM. For the same molecule, the GI50 [38] was 5.25 µM, the GI50 [39] was 25.1 µM and the GI50 [40] was 5.25 µM. The GI50 [41] was 3.89 µM, the GI50 [42] was 4.79 µM and the GI50 [43] was 4.27 µM. The GI50 [44] was 4.57 µM, the GI50 [45] was 5.62 µM and the GI50 [46] was 6.76 µM. It also gave a GI50 [47] of 4.68 µM, a GI50 [48] of 5.25 µM and a GI50 [49] of 4.27 µM.

Molecule `COc1cc(Cn2c3ccccc3c3cc(C)cc(OC)c32)cc2c1[nH]c1ccccc12` has a GI50 [1] of 25.1 µM, a GI50 [8] of 12.3 µM and a GI50 [5] of 5.37 µM. For the same molecule, the GI50 [9] was 25.1 µM, the GI50 [10] was 25.1 µM and the GI50 [11] was 17 µM. For the same molecule, the GI50 [12] was 10.2 µM, the GI50 [13] was 25.1 µM and the GI50 [14] was 25.1 µM. The GI50 [15] was 20 µM, the GI50 [16] was 10.5 µM and the GI50 [17] was 12 µM. For the same molecule, the GI50 [18] was 25.1 µM, the GI50 [50] was 25.1 µM and the GI50 [19] was 25.1 µM. It also gave a GI50 [20] of 22.9 µM, a GI50 [21] of 23.4 µM and a GI50 [22] of 25.1 µM. It also gave a GI50 [23] of 17 µM, a GI50 [51] of 25.1 µM and a GI50 [24] of 17.4 µM. The GI50 [25] was 25.1 µM, the GI50 [26] was 17 µM and the GI50 [27] was 25.1 µM. The GI50 [28] was 16.6 µM, the GI50 [29] was 6.61 µM and the GI50 [30] was 15.1 µM. It also gave a GI50 [52] of 25.1 µM, a GI50 [31] of 15.1 µM and a GI50 [7] of 8.51 µM. For the same molecule, the GI50 [32] was 8.13 µM, the GI50 [33] was 17 µM and the GI50 [34] was 25.1 µM. The GI50 [35] was 25.1 µM, the GI50 [37] was 10.7 µM and the GI50 [4] was 25.1 µM. For the same molecule, the GI50 [38] was 25.1 µM, the GI50 [39] was 25.1 µM and the GI50 [41] was 6.31 µM. The GI50 [53] was 25.1 µM, the GI50 [42] was 10.2 µM and the GI50 [43] was 5.37 µM. For the same molecule, the GI50 [44] was 9.77 µM, the GI50 [45] was 9.77 µM and the GI50 [46] was 12.3 µM. The GI50 [47] was 13.5 µM, the GI50 [48] was 15.5 µM and the GI50 [49] was 25.1 µM.

For `COc1ccc2c3c([nH]c2c1)C(=O)C(C)=CC3=O`, the EC50 [1] was 4.51 µg/mL (≈ 18.7 µM), the EC50 [2] was 4.51 µg/mL (≈ 18.7 µM) and the EC50 [3] was 5.09 µg/mL (≈ 21.1 µM). For the same molecule, the EC50 [4] was 3.92 µg/mL (≈ 16.2 µM).
